Compound activity deposited in PubChem by several laboratories.
Shown are actives, neighbours in structure and some others; about 4% of the full set was active somewhere.
TAAR1 ag: agonists of human TAAR1; Q96RJ0; CHO RD-HGA16 TAAR1, Fluo-8 calcium fluorescence; vehicle wells 0%, saturating PEA agonist 100%; activation, % at 3 µM; 360,000 tested, 0.99% active; AID 624467;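 active = activation above the mean activation of all test compounds in the run plus 3 SD, cut at about 38% in these data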
Target sequence (Q96RJ0 whole entry, looked up): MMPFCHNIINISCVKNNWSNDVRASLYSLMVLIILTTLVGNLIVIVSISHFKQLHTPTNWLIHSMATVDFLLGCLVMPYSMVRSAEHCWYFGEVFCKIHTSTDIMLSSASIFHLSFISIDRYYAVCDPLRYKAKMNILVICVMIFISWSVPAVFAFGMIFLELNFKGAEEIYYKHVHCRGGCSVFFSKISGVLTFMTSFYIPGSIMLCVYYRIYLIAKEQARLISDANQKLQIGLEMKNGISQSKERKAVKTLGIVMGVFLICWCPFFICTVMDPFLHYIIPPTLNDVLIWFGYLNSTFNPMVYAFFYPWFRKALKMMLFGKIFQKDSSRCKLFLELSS
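Test system: RD-HGA16 (CHO) cells co-expressing Gα16 and hTAAR1 / Benchmarks: DMSO vehicle as 0%, PEA at EC100 as 100% / Repeats: no replicates (n 1) / Measure: % activation from peak over basal fluorescence ratio, DMSO-to-PEA scaled / Timing: 17-24 h plating, Fluo-8 75 min 37 °C, 30 min RT / Technique: kinetic Fluo-8 calcium fluorescence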
TAAR1 antagonist: human TAAR1 antagonism; Q96RJ0; CHO RD-HGA16 TAAR1, Fluo-8 calcium fluorescence, antagonist; inhibition, % at 3 µM; 360,000 tested, 1.5% active;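 active = inhibition above a per-plate cutoff, the mean inhibition of test compounds on that plate plus 3 SD, cut at about 49% in these data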;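 note: 0% = DMSO plus EC80 beta-PEA response and 100% = DMSO alone without agonist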
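System: RD-HGA16 CHO cells with stable hTAAR1 and Gα16 | Probe or stimulus: EC80 β-phenethylamine stimulus | Dosing: 3 µM, single point | Times: Dye loading 75 min at 37 °C, then 30 min room temperature | Measured by: Fluo-8 calcium-sensitive fluorescence | Read-out basis: % inhibition of agonist calcium response | Replicates: n of 1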
MPTP block: inhibitors of mitochondrial permeability transition pore; AID 602449; 360,000 tested, 1.4% active; inhibition, % at 10 µM; isolated mouse mitochondria, Ca2+ swelling absorbance, 30 min;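 active = inhibition of 50% or more, scaled per plate between neutral and stimulator controls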;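 note: 0% = DMSO wells given calcium and 100% = 1 mM EGTA wells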
GPR7 antagonist: antagonists of human GPR7 (neuropeptides B/W receptor 1) | P48145 | GPR7-expressing cells, fluorescence antagonist assay | inhibition, % at 4.4 µM | 290,000 tested, 1.1% active; in the data active = inhibition above about 16%, passing the limit was not always enough;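 note: cells stimulated with the agonist NPW; 0% = agonist with vehicle and 100% = vehicle without agonist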
Target sequence (P48145 whole entry, looked up): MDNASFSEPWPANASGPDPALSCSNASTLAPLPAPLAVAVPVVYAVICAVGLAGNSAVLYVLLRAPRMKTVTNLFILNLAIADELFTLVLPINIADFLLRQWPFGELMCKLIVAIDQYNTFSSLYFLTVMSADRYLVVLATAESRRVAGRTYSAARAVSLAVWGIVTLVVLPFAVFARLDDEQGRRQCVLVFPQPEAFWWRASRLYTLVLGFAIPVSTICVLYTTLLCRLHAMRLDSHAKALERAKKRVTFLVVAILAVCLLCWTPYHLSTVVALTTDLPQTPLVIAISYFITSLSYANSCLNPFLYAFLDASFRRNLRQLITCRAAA
DAGLB inh: diacylglycerol lipase beta (human) inhibition; inhibition, % at 5.17 µM; AID 504411; HEK293T DAGLB membrane lysate, EnzChek fluorogenic substrate; Q8NCG7; 340,000 tested, 0.059% active; in the data active = inhibition above about 34%;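 note: 0% = enzyme with vehicle and 100% = wells lacking enzyme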
Rh123 counter: Rhodamine 123 counter-screen of mitochondrial pore hits; shares compounds with MPTP block; isolated mitochondria, membrane potential, Rhodamine 123 fluorescence; inhibition, % at 10 µM; 5,000 tested, 78% active; in the data active = inhibition above about 22%;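 note: 0% = DMSO vehicle and 100% = positive control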
MPTP abs DR: dose response confirmation of mitochondrial permeability transition pore inhibitors | shares compounds with MPTP block | isolated mitochondria swelling, absorbance | IC50, µM | 780 tested, 58% active; in the data active = IC50 below about 20 µM
MPTP cs DR: counter-screen for mitochondrial permeability transition pore inhibitors, dose response; shares compounds with MPTP block; isolated mitochondria counterscreen, fluorescence read-out; IC50, µM; 780 tested, 49% active; AID 651564; in the data active = IC50 below about 80 µM
* hit, by the source's call; i = inactive; / = no result given; ! = not confirmed by another sample.

SMILES	TAAR1 ag	TAAR1 antagonist	MPTP block	GPR7 antagonist	DAGLB inh	Rh123 counter	others
COc1ccc(Nc2cc(C(=O)NCCCN3CCOCC3)c3ccccc3n2)cc1	3	-1	-1	-6	2	/
CCCCCCCCN1C(=O)[C@H](CC(=O)NCc2cccc(C(F)(F)F)c2)C[C@@]2(C(=O)OC)CC(C)(C)CC=C12	-1	1	1	/	/	/
C=CCCc1ccc(C#N)c(SCc2c(C(=O)OCC)c3cc(OC(C)=O)c(Br)cc3n2C)n1	/	/	71*	-3	-2	76*
O=C(NCc1ccc2c(c1)OCO2)c1c(-c2ccccc2)sc2ccccc12	4	6	82*	/	-1	79*
O=C(Nc1ccc(Oc2ccccc2)cc1)c1csc([C@@H]2C[C@H](O)[C@@H](CO)O2)n1	13	40	2	/	/	/
COc1ccc(-c2n(CC(=O)OC3CC(C)CCC3C(C)C)c3ccccc3[n+]2C)cc1 (stereo unspecified)	0	14	50*	93*	3	94*
O=c1[nH]c2cc3c(cc2cc1C(c1nnnn1C1CCCCC1)N1CCSCC1)OCCO3 (stereo unspecified)	6	-4	63*	-3	0	-2
COc1ccc(NC(=O)CSc2ncccc2C(=O)OC(C)C)cc1OC	12	10	71*	2	0	60*
COc1ccc(C2C(C#N)=C(C)NC3=C2C(=O)c2ccccc23)cc1 (stereo unspecified)	3	-4	1	-16	-1	/
CCCCn1nnnc1C(c1cc2ccccc2o1)N1CCN(c2ncccc2C#N)CC1 (stereo unspecified)	1	-3	-1	/	/	/
CCCn1nc([N+](=O)[O-])c(C(C#N)c2nc3ccccc3o2)c(Cl)c1=O (stereo unspecified)	0	-2	101*	1	70*	50*
CC(NCc1ccccc1Cl)C(=O)Nc1ccc(S(=O)(=O)N2CCCC2)cc1 (stereo unspecified)	4	-14	1	-3	-2	/
COc1ccc(OC)c2sc(NC(=O)c3cccc(N4C(=O)CCC4=O)c3)nc12	5	1	-1	-9	2	/
CCCC#Cc1ccc2c(c1)O[C@@H](CN(C)Cc1ccc3c(c1)OCO3)[C@H](C)CN([C@@H](C)CO)S2(=O)=O	0	-30	-1	/	-4	/
CC(C)(C)c1ccc(S(=O)(=O)N2CCN(C(=O)C(=O)c3cccc(C(F)(F)F)c3)CC2)cc1	-1	7	/	/	/	/
Cc1ccc(CN2C(=O)[C@@H]3Cc4c([nH]c5ccccc45)C(C)(C)N3C2=O)cc1	12	16	2	/	-10	/
S=C(NCc1cccnc1)Nc1ccc(Oc2ccc(Cl)cc2)cc1	6	9	80*	-7	-3	66*
CCOC(=O)c1ccc(NC(=S)NCCC2=CCCCC2)cc1	10	43	77*	14	-4	86*
COc1ccc(-c2cc(C(=O)Nc3ccccc3O)c3ccccc3n2)cc1OC	14	34	-2	18	-1	/
COC(=O)[C@]12C[C@H](CC(=O)NCCc3ccccc3OC)C(=O)N(CCC3=CCCCC3)C1=C[C@H](C(C)(C)C)O[C@@H]2C	27	-4	/	/	/	/
COc1ccc(CCN2C(=O)COc3ccccc3C2C(=O)Nc2c(C)cccc2C)cc1OC (stereo unspecified)	4	-4	0	/	/	/
O=C1C=C(c2c(O)ccc3ccccc23)c2ccccc2C1=O	14	48	65*	/	0	50*
CC1CC(C)CN(C(=O)c2cccc(S(=O)(=O)N(C)c3ccccc3)c2)C1 (stereo unspecified)	6	-5	0	/	-2	/
COc1ccccc1N1CCN(Cc2nc(-c3ccc(F)cc3)oc2C)CC1	1	10	1	-1	-1	/
COC(=O)C1=C(C)NC(C)=C(C(=O)OC)C1c1ccc(-c2cccc(Cl)c2Cl)o1	6	-14	82*	-7	-4	2	MPTP abs DR=>100;MPTP cs DR=>80
SMILES	TAAR1 ag	TAAR1 antagonist	MPTP block	GPR7 antagonist	DAGLB inh	Rh123 counter	others
Cc1cc(Cl)c(S(=O)(=O)N2CCN(c3ccc(F)cc3)CC2)cc1OCC(=O)NC1CCCCC1	16	3	80*	6	0	70*
C/C(=N\NC(=S)NCC(C)(C)C)c1cc(F)cc(F)c1O	11	13	85*	-18	-3	73*
Cc1ccc(NC(=O)Nc2nc3ccc(S(C)(=O)=O)cc3s2)cc1	19	14	65*	/	0	70*
CSc1nc2ccc(NS(=O)(=O)c3cccc(Cl)c3Cl)cc2s1	8	-6	60*	-9	-1	64*
Cc1cccc(-c2n[nH]nc2C2=CC(=O)CC(C)(C)C2)c1	0	-17	0	/	-2	/
CC(C)CC(=O)NC(c1ccccc1Cl)c1c(O)ccc2ccccc12 (stereo unspecified)	2	22	76*	0	3	86*
CC(C)CCNC(=O)[C@@H](Cc1ccccc1)NC(=O)[C@H]1O[C@@H](n2ccc(=O)[nH]c2=O)[C@H](O)[C@@H]1O	1	-11	/	/	/	/
O=C(NCCSCc1ccco1)Nc1cc(Cl)cc(Cl)c1	1	-3	86*	-9	-14	90*
CN(C)c1ccc(/C=C/C=C2/SC(=S)N(c3ccccc3)C2=O)cc1	16	20	58*	-7	9	-23
O=C(NCCC1=CCCCC1)Nc1ccc2nsnc2c1	11	31	85*	-8	-8	85*
Cc1csc(N2CCN(c3cc4c(cc3Cl)nc(-c3ccncc3)n4CCCN3CCCC3)CC2)n1	9	3	0	-3	-4	/
CCN(CC)CC(=O)Nc1ccc2c(c1)Nc1ccccc1CC2	18	-1	84*	14	2	-4	MPTP abs DR=10*;MPTP cs DR=66*
C[n+]1cccc(/C=N/Nc2nc(Cl)c(C#N)c(Cl)c2Cl)c1	5	-9	65*	-11	/	64*
CCOC(=O)C1(Cc2ccccc2)CCN(Cc2cnn(-c3ccccc3)c2)CC1	10	23	62*	-8	-3	2	MPTP abs DR=15*;MPTP cs DR=33*
Fc1ccc2[nH]c3c(Cl)ncnc3c2c1	4	3	-1	-3	-1	/
CC1CCN(CCCNC(=O)c2ccc3c(=O)n(Cc4ccc(Cl)cc4)c(=S)[nH]c3c2)CC1	15	4	95*	8	3	-22
COCCCC/C(=N\OCCN)c1ccc(C(F)(F)F)cc1	8	-21	82*!	4	0	-19	MPTP abs DR=13*;MPTP cs DR=>80
O=C(N/N=C/c1cc(Br)ccc1OC(=O)c1ccc(Br)cc1)c1ccncc1	2	-6	-1	2	6	/
COC(=O)C[C@H]1C=C[C@H](NC(=O)C2CCOCC2)[C@@H](CO)O1	4	-2	0	/	/	/
